EP2 modulator = modulates human prostaglandin E2 receptor EP2 signaling; P43116; EP2-expressing cells, cAMP HTRF FRET, PGE2 co-stimulation; induction, % at 25 µM; 260,000 tested, 0.83% active;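 active means compounds whose cAMP rise, as percent of the full-agonist control response, exceeds 60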;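 further: rat C6 glioma line stably carrying human EP2 under a CMV promoter; the protocol text gives 20 µM as final concentration; 100% = response of wells given 1 µM PGE2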
Target sequence (P43116 whole entry, looked up): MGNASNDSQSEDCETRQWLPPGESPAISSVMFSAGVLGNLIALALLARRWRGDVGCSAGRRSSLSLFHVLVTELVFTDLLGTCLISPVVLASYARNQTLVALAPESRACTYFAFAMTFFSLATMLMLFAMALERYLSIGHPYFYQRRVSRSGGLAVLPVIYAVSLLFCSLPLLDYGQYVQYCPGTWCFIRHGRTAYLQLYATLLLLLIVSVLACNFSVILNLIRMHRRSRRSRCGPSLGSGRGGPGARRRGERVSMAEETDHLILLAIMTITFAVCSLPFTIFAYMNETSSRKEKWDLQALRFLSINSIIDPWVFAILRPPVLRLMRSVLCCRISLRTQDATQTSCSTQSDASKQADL
PGE2 EP2 inh = blocks the human prostaglandin E2 receptor EP2; 260,000 tested, 0.52% active; inhibition, % at 25 µM; C6 glioma cells expressing human EP2, cAMP TR-FRET; cells stimulated with saturating PGE2;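 active means percent inhibition above 40 after rounding to a whole number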;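 further: rat C6 glioma host cells with rolipram phosphodiesterase inhibitor present; the protocol text gives 20 µM as final concentration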
KLK5 inh = kallikrein 5 (human) inhibition; Q9Y337; inhibition, % at 5 µM; 210,000 tested, 0.59% active; AID 873; recombinant hK5, fluorogenic AMC substrate cleavage;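 active means inhibition of 40% or more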;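 further: 0% = enzyme controls without compound and 100% = no-enzyme blanks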
Target sequence (Q9Y337 67-293 limits assumed): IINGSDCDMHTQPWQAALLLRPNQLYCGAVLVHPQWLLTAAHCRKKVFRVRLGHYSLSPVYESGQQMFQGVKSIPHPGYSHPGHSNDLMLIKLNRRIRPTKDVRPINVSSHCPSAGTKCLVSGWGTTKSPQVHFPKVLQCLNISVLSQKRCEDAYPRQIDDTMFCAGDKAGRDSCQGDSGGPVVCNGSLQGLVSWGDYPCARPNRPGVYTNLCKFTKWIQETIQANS
Thrombin inh = blocks human thrombin protease activity. P00734. alpha-thrombin, Boc-VPR-AMC fluorogenic substrate cleavage. inhibition, % at 5 µM. 220,000 tested, 0.26% active. AID 1046;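 active means inhibition at or above 40%; inactive means inhibition below 40%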;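 further: 0% = enzyme with no compound and 100% = wells without enzyme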
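Material: human alpha-thrombin protein; Also added: Boc-VPR-AMC substrate, 15 µM final; Timing: enzyme reaction carried out at room temperature; Signal: fluorescence, ex 355 nm, em 460 nm; Measure: % inhibition of thrombin; Controls: enzyme without compound as high, wells lacking enzyme as low.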
FXIIa inh 1536 = blocks human coagulation factor XIIa protease activity; P00748; purified FXIIa, Boc-QGR-AMC fluorogenic substrate, 2 h; inhibition, % at 5 µM; 220,000 tested, 0.3% active; in the data active means inhibition above about 40%;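 further: 0% = enzyme with no compound and 100% = blank without enzyme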
FXIa inh = factor XIa (human) inhibition; purified FXIa, Boc-Glu-Ala-Arg-AMC fluorogenic substrate; 220,000 tested, 0.14% active; AID 798; P03951; inhibition, % at 5 µM;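 active means inhibition of at least 40%; inactive means inhibition below 40%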;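 further: fluorescence of freed AMC excited at 355 nm; 0% = enzyme without compound and 100% = no enzyme blank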
Active calls of the source: *; i = inactive; nt = no result shown; ! = repeats disagree. A selection: hits, their analogues and other compounds. The true share with any hit is near 2.1%.

SMILES	EP2 modulator	PGE2 EP2 inh	KLK5 inh	Thrombin inh	FXIIa inh 1536	FXIa inh
CCOc1c(Br)cc(C(N)=O)cc1OCc1ccccc1	62*	14	-14	-2	8	1
CC1(C)CC(=O)CC(=NCC(=O)O)C1	28	6	128*	0	-2	-7
O=S1(=O)N=C(N/N=C/C=C/c2ccccc2)c2ccccc21	-20	4	-50	-3	10	10
COc1cc(C(=O)O/N=C2\C=CC(=O)C(C)=C2)cc(OC)c1OC	-44	7	1	4	96*	12
O=C(NC1CCCC1)C1CCCN1C(=O)NCc1ccccc1 (stereo not given)	12	9	nt	nt	nt	nt
O=C1NC2(CCN(C(=O)C(c3ccccc3)N3CCCC3)CC2)Oc2ccccc21 (stereo not given)	-38	nt	nt	nt	nt	nt
COCCNC(=O)Cn1nc(C)n2c(cc3sc(C)cc32)c1=O	13	nt	nt	nt	nt	nt
CCn1c(SCC(=O)Nc2ccc(NC(=O)c3ccc(C)cc3)cc2C)nnc1-c1cccs1	-12	8	nt	nt	nt	nt
COc1cc(C(=O)ON=C2C=C(C)C(=O)C(C)=C2)cc(OC)c1OC	-48	24	-6	-4	90*	-5
CCOc1ccc2[nH]c(=O)c(C(c3nnnn3C3CCCC3)N3CCCc4ccccc43)cc2c1 (stereo not given)	74*	10	nt	nt	nt	nt
CCCCc1nnc(NC(=O)COc2ccc3c(C)cc(=O)oc3c2)s1	9	20	112*	14	34	14
CN(C)CCCN=c1c2ccccc2n(C)c2[nH]c(=O)n(C)c(=O)c12	19	46*	nt	nt	nt	nt
CC(=O)c1ccc(NC(=O)CSc2nc3cc(C)cc(C)c3cc2C#N)cc1	60	28	nt	nt	nt	nt
CCOC(=O)c1c(-c2ccc(CC)cc2)csc1N	94*	9	nt	nt	nt	nt
COC(=O)Cc1[nH]nc2c1C(c1ccccc1Cl)C(C#N)=C(N)O2 (stereo not given)	20	21	nt	nt	nt	nt
O=S(=O)(O)c1ccc2cc(N=Nc3cc(S(=O)(=O)O)c4cccnc4c3O)ccc2c1	16	52*	nt	nt	nt	nt
COc1ccc(C(=O)N2CCC(Cn3nc(-c4ccc(OC)cc4)ccc3=O)CC2)cc1	-37	nt	nt	nt	nt	nt
COc1ccccc1Nc1nc(NCc2ccco2)c2ccccc2n1	-14	12	0	1	11	0
O=C(Nc1ccc(Cl)cc1)Nc1nc(-c2ccccc2O)cs1	-11	1	35	19	29	53*
CCc1nn(CC(=O)N2CCCC2)c(=O)c2cc3occc3n12	-12	1	nt	nt	nt	nt
COc1ccc(NC(=O)C(=O)N2N=C3CCCCC3C2(O)C(F)(F)F)cc1 (stereo not given)	61*	10	4	-1	7	0
Cc1nn2c(NCCCN(C)C)c3c(nc2c1-c1ccccc1)CCC3	-24	8	56*	68*	3	3
Oc1cc(-n2cccn2)c(O)cc1-n1cccn1	-47	114*	-6	-10	2	-5
CN(Cc1ccccc1)c1nc(-c2ccc([N+](=O)[O-])cc2)nc2ccccc12	64*	4	-2	-7	4	-7
CCn1nnc(NC(=O)c2ccc(Cl)cc2Cl)n1	-30	16	nt	nt	nt	nt
SMILES	EP2 modulator	PGE2 EP2 inh	KLK5 inh	Thrombin inh	FXIIa inh 1536	FXIa inh
CC(=O)c1ccc(N(C(=O)CS(=O)CC(=O)Nc2ccc(F)cc2)C(C(=O)NC2CCCCC2)c2cccs2)cc1 (stereo not given)	13	5	-11	-2	12	3
Cc1noc(C)c1CSCC(=O)NC1=NCCS1	nt	6	nt	nt	nt	nt
COC(=O)c1sc(NC(=O)c2c(F)cccc2F)c(C#N)c1C	-22	6	11	1	10	0
Cc1ccc(N2C(=S)NC3c4ccccc4OC2(C)C3C(=O)N(C)C)cc1 (stereo not given)	9	10	5	44*	15	0
Cc1c(C(N)=O)c(-c2ccccc2)nn1-c1ccccc1	-2	6	-6	-4	2	0
COc1ccc(OC)c(Nc2nc(NCCC(C)C)nc(N)c2[N+](=O)[O-])c1	63*	8	2	-6	7	-2
COc1cc(/C=C2\C=C(c3ccc(C)cc3)OC2=O)cc(Cl)c1OC(C)=O	-24	20	nt	nt	nt	nt
CCOC(=O)CSc1nnc(COc2ccc(Cl)cc2)n1CC	-44	6	nt	nt	nt	nt
Nc1nc(N)c2cc(Sc3ccc4ccccc4c3)ccc2n1	-44	53*	0	-3	7	-1
O=C(N/N=C/c1ccc(O)c(O)c1O)/C(=C/c1ccc([N+](=O)[O-])cc1)NC(=O)c1ccccc1	0	2	i	6	41*	27
Oc1ccc(NC(=S)N=Nc2c(O)[nH]c3ccc(Br)cc23)cc1	-117	46*	-4	-4	3	-4
COc1cccc(C(=O)Nc2ccc(N3CCOCC3)c(Cl)c2)c1	-45	33	nt	nt	nt	nt
C=CCn1c(N2CCC(C(=O)NC(C)c3ccccc3)CC2)nc2ccccc21 (stereo not given)	-42	nt	nt	nt	nt	nt
COc1cc(S(=O)(=O)N(Cc2ccccn2)CC2CCCO2)ccc1-n1cnnn1 (stereo not given)	-18	10	nt	nt	nt	nt
Cc1cc[nH]c(=O)c1NCc1cc2c(C)nn(-c3ccccc3)c2[nH]c1=O	-71	46*	nt	nt	nt	nt
Cc1cc(C)c2c(c1)cc(C)c1nn(CC(=O)Nc3c(C)nn(C)c3C)c(=O)n12	0	10	nt	nt	nt	nt
COc1ccc(-c2cc(C(F)(F)F)nc(SCCC(=O)NCc3cnn(C)c3C)n2)cc1	-24	15	nt	nt	nt	nt
CCOC(=O)c1ccccc1NC(=O)Cc1ccccc1OC	62*	0	-5	-3	15	7
Nc1c(S(=O)(=O)O)cc(S(=O)(=O)O)c2ccc(N=Nc3ccccc3)c(O)c12	1	52*	nt	nt	nt	nt
NC(=O)c1nc(-c2ccnc3ccccc23)nc2c1[nH]c(=O)n2CCc1ccccc1	-30	7	nt	nt	nt	nt
O=C(Oc1ccc(=O)n(-c2ccccc2)n1)c1cccc(Cl)c1	32	8	-9	5	18	68*
CCOc1ccc(N(C(=O)c2ccco2)C(C(=O)NC2CCCC2)c2ccccc2)cc1 (stereo not given)	61*	6	nt	nt	nt	nt
N#Cc1ccsc1NC(=O)CN(Cc1ccccc1)Cc1ccccc1	44	10	4	-5	10	43*
CC(C)OC(=O)CSc1nnc(-c2ccc(S(=O)(=O)N3CCOCC3)cc2)n1C	6	14	nt	nt	nt	nt
CCOC(=O)c1c(C)nc2c(c1-c1ccccc1)C(=O)c1ccccc1-2	61*	6	0	3	18	-1
